Source: ChEMBL document CHEMBL3784931, “Synthesis and evaluation of novel angiotensin II receptor 1 antagonists as anti-hypertension drugs” (Bioorg Med Chem, 2016)

Molecular target: T1, Type-1 angiotensin II receptor A (Rattus norvegicus, UniProt P25095)
T1 sequence (P25095 whole entry): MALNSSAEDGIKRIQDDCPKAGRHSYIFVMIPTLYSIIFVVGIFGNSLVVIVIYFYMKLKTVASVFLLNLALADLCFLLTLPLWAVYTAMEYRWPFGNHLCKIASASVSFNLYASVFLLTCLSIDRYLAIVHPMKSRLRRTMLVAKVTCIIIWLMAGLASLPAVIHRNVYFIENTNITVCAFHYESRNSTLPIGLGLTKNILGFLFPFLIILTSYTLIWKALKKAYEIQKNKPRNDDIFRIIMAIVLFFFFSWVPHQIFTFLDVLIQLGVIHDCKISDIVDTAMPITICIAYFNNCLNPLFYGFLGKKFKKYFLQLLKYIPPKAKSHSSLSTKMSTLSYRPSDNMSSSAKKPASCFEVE
Experiment: Displacement of [125I]-Ang II from Angiotensin 2 type-1A receptor in rat vascular smooth muscle cells after 150 mins by gamma counting method
Outline: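 Rat vascular smooth muscle cells (passages 3–6) were seeded at 10⁶ cells/well and grown at 37 °C in 5% CO₂. Nonspecific binding was taken with 1 µM Ang II. Cells were washed three times, lysed 10 min in 0.1 M NaOH, and bound radioactivity was gamma counted.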

An IC50 of 4.32 nM and a Ki of 3.13 nM were found for `CCCCc1nc(Cl)c(C=O)n1Cc1ccc(-c2ccccc2-c2noc(=O)[nH]2)cc1` in this work.
